From ChEMBL document CHEMBL4261576, “Conformationally restricted benzothienoazepine respiratory syncytial virus inhibitors: their synthesis, structural analysis and biological activities” (Medchemcomm, 2018)
“And” between values parts separate entries of the source, which are not always exact repeats. Equal values may be shown once.

Assays:
[1] = test system: Respiratory syncytial virus; assay: Antiviral activity against RSV A2 infected in human HEp2 cells assessed as protection against virus-induced cytopathic effect after 5 days by resazurin assay; format: functional, organism-based; conditions: A2, HEp-2, 120 h
In short: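 HEp2 cells seeded at 10^3/well in 5% FBS-DMEM with 2 mM L-glutamine and 1 mM sodium pyruvate one day before infection. RSV A2 added in serum-free DMEM at final MOI 1, with compound added at the same time (final DMSO 0.5%). Incubated 5 days at 37°C/5% CO2. Resazurin then added for 6 h; fluorescence read at 545/590 nm. Percent inhibition per well; IC50 taken from the concentration-response curve.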

[2] = test system: Respiratory syncytial virus; assay: Antiviral activity against RSV B Washington infected in human HEp2 cells assessed as protection against virus-induced cytopathic effect after 6 days by resazurin assay; format: functional, organism-based; conditions: HEp-2, 144 h
In short: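 HEp2 cells seeded at 10^3/well in 5% FBS-DMEM with glutamine and pyruvate one day before infection. RSV B Washington added in serum-free DMEM at final MOI 0.2, with compound added at the same time (0.5% DMSO final). Incubated 6 days at 37°C/5% CO2. Resazurin added for 6 h; fluorescence read at 545 nm ex / 590 nm em. IC50 taken from the concentration-response curve.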

[3] = test system: Respiratory syncytial virus; assay: Antiviral activity against RSV A2 infected in human HEp2 cells assessed as protection against virus-induced cytopathic effect at 0.014 uM after 5 days by resazurin assay relative to control; format: functional
[4] = target: Vasopressin V1a receptor (Homo sapiens, UniProt P37288); assay: Displacement of [3H] (Arg8)-vasopressin from human vasopressin V1a receptor expressed in CHO cell membranes after 60 mins
[5] = target: Vasopressin V2 receptor (Homo sapiens, UniProt P30518); assay: Displacement of [3H] (Arg8)-vasopressin from human vasopressin V2 receptor expressed in CHO cell membranes after 60 mins
Vasopressin V2 receptor, sequence (P30518 whole entry): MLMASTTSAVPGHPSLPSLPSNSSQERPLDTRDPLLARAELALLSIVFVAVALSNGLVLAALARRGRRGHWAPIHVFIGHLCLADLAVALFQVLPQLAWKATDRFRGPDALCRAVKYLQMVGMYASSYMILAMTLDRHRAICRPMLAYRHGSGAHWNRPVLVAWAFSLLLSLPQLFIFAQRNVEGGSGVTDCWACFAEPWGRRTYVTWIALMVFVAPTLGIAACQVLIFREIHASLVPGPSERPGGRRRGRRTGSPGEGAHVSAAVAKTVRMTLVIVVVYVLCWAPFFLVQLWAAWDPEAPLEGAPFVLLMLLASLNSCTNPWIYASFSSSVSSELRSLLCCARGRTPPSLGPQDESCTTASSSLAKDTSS

Vasopressin V1a receptor, sequence (P37288 whole entry): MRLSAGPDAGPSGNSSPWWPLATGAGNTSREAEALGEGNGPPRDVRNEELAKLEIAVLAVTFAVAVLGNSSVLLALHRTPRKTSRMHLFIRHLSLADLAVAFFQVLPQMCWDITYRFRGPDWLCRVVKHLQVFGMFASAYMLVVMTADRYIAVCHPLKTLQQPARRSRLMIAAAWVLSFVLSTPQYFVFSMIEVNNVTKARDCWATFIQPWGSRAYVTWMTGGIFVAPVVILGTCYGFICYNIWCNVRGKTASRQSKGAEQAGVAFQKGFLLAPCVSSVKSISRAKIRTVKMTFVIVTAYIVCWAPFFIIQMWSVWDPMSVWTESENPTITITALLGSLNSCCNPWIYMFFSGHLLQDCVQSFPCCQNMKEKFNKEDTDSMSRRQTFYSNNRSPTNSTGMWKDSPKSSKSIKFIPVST

Row | Compound | IC50 [1] [nM] | IC50 [2] [nM] | Activity [3] [%] | Ki [4] | Ki [5]
1 | Cc1cnc(N2CC3(CCOCC3)C2)c(C(=O)Nc2ccc(C(=O)N3CCc4cc(C(=O)Nc5c(C)cccc5F)sc4-c4ccccc43)cc2)c1 [PC-786] | 0.32 | 7.2 | – | – | –
2 | Cc1cnc(N2CC3(CCOCC3)C2)c(C(=O)Nc2ccc(C(=O)N3C[C@@H](C)c4cc(C(=O)Nc5c(C)cccc5F)sc4-c4ccccc43)cc2)c1 | > 14 | > 1370 | 40 | – | –
3 | Cc1ccccc1C(=O)Nc1ccc(C(=O)N2CCC(=O)N(C)c3cccc(C)c32)cc1 | – | – | – | 70 nM and 620 nM | 640 nM and 4700 nM
4 | Cc1cnc(N2CC3(CCOCC3)C2)c(C(=O)Nc2ccc(C(=O)N3c4ccccc4-c4sc(C(=O)Nc5c(F)cccc5F)cc4C[C@@H]3C)cc2)c1 | > 14 | > 1360 | – | – | –
5 | Cc1cnc(N2CC3(CCOCC3)C2)c(C(=O)Nc2ccc(C(=O)N3c4ccccc4-c4sc(C(=O)Nc5c(F)cccc5F)cc4CC3C)cc2)c1 (racemic) | 0.45 | 13 | – | – | –
6 | Cc1cnc(N2CC3(CCOCC3)C2)c(C(=O)Nc2ccc(C(=O)N3C[C@H](C)c4cc(C(=O)Nc5c(C)cccc5F)sc4-c4ccccc43)cc2)c1 | 0.51 | 15 | – | – | –
7 | Cc1cnc(N2CC3(CCOCC3)C2)c(C(=O)Nc2ccc(C(=O)N3c4ccccc4-c4sc(C(=O)Nc5c(F)cccc5F)cc4C[C@H]3C)cc2)c1 | 0.18 | 9.2 | – | – | –
8 | Cc1cnc(N2CC3(CCOCC3)C2)c(C(=O)Nc2ccc(C(=O)N3CC(C)c4cc(C(=O)Nc5c(C)cccc5F)sc4-c4ccccc43)cc2)c1 (racemic) | 1.1 | 17 | – | – | –
